Like-named read-outs stand apart in the source and are kept apart here. Where a SMILES comes first, the peptide text is derived from it. [ ]: non-standard residue; d: D form. The star is where a group is joined. Sta = CC(C)C[C@H](N)[C@@H](O)CC(=O)O; Isovaleryl = CC(C)CC(=O)*; CH2Cl = ClC*
Key:
[1] = test system: HLA-I presentation of M. tuberculosis epitopes by H37Rv-eGFP-infected DCs; test: cells; assay type: cell-based, human; details: for inhibition at 10 µg/mL: Homo sapiens, T-cell
[2] = test system: CD8^+ T cells present in PBMCs; details: PBMCs of the donor from whom the clone was derived; cited from earlier work
DCs = test: Toxicity of inhibitor to DCs; assay type: cell-based; details: human DCs
Summary of the method: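 Human DCs were derived from leukapheresis PBMCs. Adherent PBMCs were cultured 5 d with GM-CSF (10 ng/ml) and IL-4 (10 ng/ml) in RPMI 1640 with 10% pooled human serum, 4 mM L-glutamine and gentamicin (50 μg/ml).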

[3] = target: Purified 20S immunoproteasomes (Homo sapiens, UniProt P28062+P28065+P40306); test: In vitro proteasome digestion of CFP10_2–21; assay type: biochemical; details: epoxomicin 1 μM, 20 h, 37°C
TAP = target: T1, TAP (Homo sapiens, UniProt Q03518+Q03519); test: ICP47-mediated TAP inhibition, intracellular IFN-γ staining of T cell clones; assay type: cell-based; details: adenovirus-ICP47-transduced DCs pulsed with 0.25–1 μg/ml cognate peptides
T1 sequence (Q03518 1-748): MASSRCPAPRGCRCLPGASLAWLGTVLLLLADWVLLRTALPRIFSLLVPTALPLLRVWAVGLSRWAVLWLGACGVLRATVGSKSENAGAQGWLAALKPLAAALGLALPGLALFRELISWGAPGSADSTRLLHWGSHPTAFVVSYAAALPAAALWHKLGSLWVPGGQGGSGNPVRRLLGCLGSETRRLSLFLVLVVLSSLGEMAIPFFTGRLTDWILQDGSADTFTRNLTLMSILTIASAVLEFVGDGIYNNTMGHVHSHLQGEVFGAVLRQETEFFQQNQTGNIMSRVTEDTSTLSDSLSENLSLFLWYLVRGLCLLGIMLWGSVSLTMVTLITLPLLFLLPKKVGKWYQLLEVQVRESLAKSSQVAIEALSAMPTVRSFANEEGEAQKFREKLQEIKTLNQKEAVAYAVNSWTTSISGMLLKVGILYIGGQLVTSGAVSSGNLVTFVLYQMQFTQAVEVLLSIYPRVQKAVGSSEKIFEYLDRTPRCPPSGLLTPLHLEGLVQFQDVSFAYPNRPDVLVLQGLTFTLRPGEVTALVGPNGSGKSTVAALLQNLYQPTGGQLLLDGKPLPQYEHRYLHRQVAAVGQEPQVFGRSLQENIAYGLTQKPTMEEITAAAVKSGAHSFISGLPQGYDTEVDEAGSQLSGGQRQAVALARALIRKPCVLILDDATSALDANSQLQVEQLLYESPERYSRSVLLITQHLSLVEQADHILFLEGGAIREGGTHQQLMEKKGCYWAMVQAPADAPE
T1 sequence (Q03519 1-686): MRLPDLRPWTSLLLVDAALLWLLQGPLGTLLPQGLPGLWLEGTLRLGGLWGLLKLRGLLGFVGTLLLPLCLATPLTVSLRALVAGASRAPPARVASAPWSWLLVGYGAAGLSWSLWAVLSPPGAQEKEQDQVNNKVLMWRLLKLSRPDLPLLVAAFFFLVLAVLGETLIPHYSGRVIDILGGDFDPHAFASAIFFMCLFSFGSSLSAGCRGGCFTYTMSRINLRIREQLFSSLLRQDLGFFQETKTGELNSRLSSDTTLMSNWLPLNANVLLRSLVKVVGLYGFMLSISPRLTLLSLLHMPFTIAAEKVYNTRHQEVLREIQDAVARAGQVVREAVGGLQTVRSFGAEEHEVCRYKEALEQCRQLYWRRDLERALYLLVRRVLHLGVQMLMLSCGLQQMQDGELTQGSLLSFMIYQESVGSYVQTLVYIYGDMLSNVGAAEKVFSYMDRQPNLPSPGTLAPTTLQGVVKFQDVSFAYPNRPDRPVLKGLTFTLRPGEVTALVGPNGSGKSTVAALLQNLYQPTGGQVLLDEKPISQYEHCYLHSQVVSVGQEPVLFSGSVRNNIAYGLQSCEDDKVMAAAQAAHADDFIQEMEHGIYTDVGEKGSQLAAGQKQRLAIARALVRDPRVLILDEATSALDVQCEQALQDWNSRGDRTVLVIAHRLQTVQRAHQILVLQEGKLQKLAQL

[4] = cycloheximide 10 μg/ml, […], Fig. 5
[5] = […], AAF-CMK at highest possible nontoxic dose, data not shown

C[C@@H]1C[C@@H]([C@H](O)CC2CC(=O)NC(=O)C2)C(=O)[C@@H](C)C1 [Cycloheximide, cycloheximide]
inhibition at 10 µg/mL ([1]; read-out: Inhibition of presentation of epitope CFP10_2–12): > 70%
inhibition at 10 µg/mL ([1]; read-out: Inhibition of presentation of epitope EsxJ24–34): > 70%
Effect on presentation of the HLA-E–presented epitope [1, 4]: enhanced presentation
Effect on presentation of the epitope CFP10_2–9 [1, 4]: only slightly inhibited

EMKTDAATL [CFP10_3–11]
Ex Vivo Frequency of CD8+ T cells present in PBMCs specific for the indicated epitope [2]: 1/646

CO/C1=C\C(C)=C\[C@@H](C)[C@@H](O)[C@@H](C)C/C(C)=C/C=C/[C@H](OC)[C@@H]([C@@H](C)[C@@H](O)[C@H](C)[C@@]2(O)C[C@@H](O)[C@H](C)[C@@H](C(C)C)O2)OC1=O [Bafilomycin, bafilomycin]
Effect on presentation of all of the epitopes examined ([1]; […], BFA 0.1 μg/ml, bafilomycin 0.2 μM, Fig. 1): did not significantly inhibit

CC(=O)N[C@@H](CC(C)C)C(=O)N[C@@H](CC(C)C)C(=O)N[C@H](C=O)CCCNC(=N)N [leupeptin]
Effect on presentation of the EsxJ24–34 or CFP10_75–83 epitope [1, 5]: did not block

AEMKTDAA [CFP10_2–9]
Ex Vivo Frequency of CD8+ T cells present in PBMCs specific for the indicated epitope [2]: 1/102

CCN(CC)CCCC(C)Nc1ccnc2cc(Cl)ccc12 (stereo not shown) [chloroquine]
Effect on presentation of the EsxJ24–34 or CFP10_75–83 epitope [1]: neither of these epitopes was inhibited

CC[C@H](C)[C@H](NC(=O)[C@H]([C@@H](C)CC)N(C)C(C)=O)C(=O)N[C@H](C(=O)N[C@@H](CC(C)C)C(=O)[C@@]1(C)CO1)[C@@H](C)O [Epoxomicin, epoxomicin]
Effect on presentation of CFP10_2–9 and Ag85B144–153 epitopes ([1]; epoxomicin 1–10 μM, […], Fig. 2): ablated
Highest dose that was nontoxic to DCs (DCs): 10 µM
Effect on amount of CFP10_2–11 generated from CFP10_2–21 by proteasomes ([3]; IFN-γ ELISPOT and LC-MS): drastically reduced
Effect on generation of CFP10_2–12 from CFP10_2–21 by proteasomes ([3]; detectible by T cell assay but not LC-MS): enhanced the generation

ICP47: HSV-1–encoded protein, prevents peptide binding to cytosolic face of TAP; expressed from an adenovirus vector
Effect on presentation of cognate peptide to CD8+ T cell clones (TAP): no effect

C[C@H](N)C(=O)N[C@@H](C)C(=O)N[C@@H](Cc1ccccc1)C(=O)CCl [AAF-CMK] (H-Ala-Ala-Phe-CH2Cl)
Effect on presentation of the EsxJ24–34 or CFP10_75–83 epitope [1, 5]: no effect

CC(C)CC(=O)N[C@H](C(=O)N[C@H](C(=O)N[C@@H](CC(C)C)[C@@H](O)CC(=O)N[C@@H](C)C(=O)N[C@@H](CC(C)C)[C@@H](O)CC(=O)O)C(C)C)C(C)C [pepstatin A] (Isovaleryl-VV[Sta]A[Sta]-OH)
Effect on presentation of the EsxJ24–34 or CFP10_75–83 epitope [1, 5]: did not block

Reference: publication PMC2988655 (Journal of immunology (Baltimore, Md. : 1950), 2010)
